Test results as given in article PMC5045767 (Bioorganic & medicinal chemistry, 2016).
Converted amounts (≈) assume the structure as drawn. “Also recorded” adds a separate entry of the source. Where two headings read alike, the source gives them in different places.

What was measured:
MRSA S22 (strain W) = test: time-kill assay; format: cell-based, S. aureus; conditions: 4× MIC, over 24 h
[1] = system: S. aureus ATCC 6538 (strain A); test: reduction of established biofilm; format: cell-based; conditions: 1× to […] MIC tested, concentration not given
[2] = system: murine red blood cells (mRBCs); test: hemolytic assay; format: cell-based, mouse; conditions: compared to ebselen / among ebsulfur analogues tested
[3] = system: S. epidermidis ATCC 35984 (strain AC); test: membrane disruption, propidium iodide staining; format: cell-based; conditions: 1× and 4× MIC
How it was run: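 Membrane integrity was assessed by propidium iodide uptake, with red-stained cells scored as membrane-compromised. […] Controls: untreated and aminoglycoside-treated cells (negative), and a tobramycin derivative carrying a C14 linear alkyl thioether at the 6″-position (positive).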

[4] = system: S. epidermidis ATCC 35984 (strain AC); test: ROS production, DCFH-DA staining; format: cell-based; conditions: 1× and 4× MIC, 1 h at 37 °C
How it was run: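 Untreated cells served as negative control and 1 mM H2O2 as positive control. Cells were then stained with DCFH-DA (40 μg/mL) and examined by fluorescence microscopy.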

S. aureus ATCC 25923 = test: MIC, broth double dilution; format: cell-based; conditions: Staphylococcus aureus, ATCC25923, strain B = S. aureus ATCC 25923
MRSA NRS77 = test: MIC, broth double dilution; format: cell-based, S. aureus; conditions: Staphylococcus aureus, MRSA|NRS77, strain T = MRSA NRS77
E. faecium BM4105-RF = test: MIC, broth double dilution; format: cell-based; conditions: Enterococcus faecium, BM4105RF, strain AF = E. faecium BM4105-RF
[5] = MIC broth double-dilution assay with the inoculum size of the time-kill assays; format: cell-based; conditions: inoculum 1×10^6 CFU/mL
HEK-293 = test: mammalian cytotoxicity; format: cell-based; conditions: for cytotoxicity (significant = >20% cell death): up until 10 μg/mL, HEK-293; for difference between cytotoxic concentration and MIC values: HEK-293 vs MRSA strains, depending on the strain
[6] = system: S. aureus ATCC 6538 (strain A); conditions: 2 μg/mL; cited from earlier work
S. aureus strains = test: MIC over the panel of S. aureus strains; format: cell-based
[7] = solubility in liquid Mueller-Hinton medium; format: physicochemical
NorA, efflux pump = conditions: NorA inhibitor; cited from earlier work

Compound	membrane disruption (PI uptake) [3]	ROS production (DCFH-DA) [4]	MIC (E. faecium BM4105-RF) [µg/mL]	MIC values with time-kill inoculum size compared with standard MIC [5]	cytotoxicity (significant = >20% cell death) (HEK-293)	also measured
CCCCCCCCn1sc2ccccc2c1=O [3c]	no sign of membrane disruption	led to production of ROS				reduction of bacterial load (MRSA S22 (strain W)): 1.5 orders of magnitude; biofilm reduction [1]: low to no biofilm reduction; hemolytic activity, comparison [2]: less hemolytic when compared to ebselen
NCC[C@H](O)C(=O)N[C@@H]1C[C@H](N)[C@@H](O[C@H]2O[C@H](CN)[C@@H](O)[C@H](O)[C@H]2O)[C@H](O)[C@H]1O[C@H]1O[C@H](CO)[C@@H](O)[C@H](N)[C@H]1O [AMK, amikacin, reference compound]			≥ 125	remained identical		MIC (S. aureus ATCC 25923): ≤ 0.5 µg/mL; MIC (MRSA NRS77): ≤ 0.5 µg/mL
O=c1c2ccccc2[se]n1-c1ccccc1 [Ebselen, 2-phenyl-1,2-benzisoselenazol-3(2H)-one, reference compound]	no sign of membrane disruption	led to production of ROS		remained identical	very similar	biofilm reduction [6]: approximately 60%
CC(C)c1cccc(-n2sc3ccccc3c2=O)c1 [2h]			2 to 7.8 (≈ 7.42 to 29 µM)	remained identical	did not display any significant cytotoxicity	improvement in MIC values when compared to the parent compound 2a (S. aureus strains): up to 16 fold; hemolytic activity, comparison [2]: less hemolytic when compared to ebselen; also recorded: least hemolytic; difference between cytotoxic concentration and MIC values (HEK-293): up to 40 fold
O=c1c2ccccc2sn1-c1ccccn1 [2m]						solubility [7]: soluble enough for biological testing
CCCCCCn1sc2ccccc2c1=O [3b]	no sign of membrane disruption	led to production of ROS				reduction of bacterial load (MRSA S22 (strain W)): 1.5 orders of magnitude
O=[N+]([O-])c1ccc2[nH]c(-c3ccccc3)cc2c1 [5-nitro-2-phenyl-(1H)-indole]						IC50 (NorA, efflux pump): < 5 µM
O=c1c2ccccc2sn1-c1cccc(Br)c1 [2g]				remained identical		
O=c1c2ccccc2sn1-c1ccccc1 [2a, 2-phenyl-1,2-benzisothiazol-3(2H)-one]	no sign of membrane disruption	led to production of ROS	2 to 7.8 (≈ 8.8 to 34.3 µM)			reduction of bacterial load (MRSA S22 (strain W)): 1.5 orders of magnitude
COc1cc(OC)cc(-n2sc3ccccc3c2=O)c1 [2k]			2 to 7.8 (≈ 6.96 to 27.1 µM)			
CC(C)c1ccc(-n2sc3ccccc3c2=O)cc1 [2e]					did not display any significant cytotoxicity	improvement in MIC values when compared to the parent compound 2a (S. aureus strains): up to 16 fold; difference between cytotoxic concentration and MIC values (HEK-293): up to 40 fold
O=c1c2ccccc2sn1-c1cccc2ccccc12 [2l]					did not display any significant cytotoxicity	
